Screening data as filed in PubChem.
An excerpt weighted towards active compounds, which were near 2% of everything screened.
CHOP UPR activ: apoptotic UPR (CHOP) activation | activation, % at 10 µM | CHO-CHOP luciferase reporter, luminescence; percent of tunicamycin response over DMSO baseline | 330,000 tested, 0.34% active;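 active means at 10 µM dose, activation of 40% or more, normalized to positive control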;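 further: 100% = tunicamycin at 10 µg/mL and 0% = DMSO alone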
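measured by = luciferase luminescence | assay system = CHO-CHOP cells, stable luciferase reporter of PERK-eIF2a-CHOP signalling | amount = 500 reporter cells seeded per well | timing = 6 h compound exposure at 37 °C after overnight seeding | controls = positive tunicamycin 10 µg/mL, negative DMSO alone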
A1 inh: inhibitors of the anti-apoptotic protein A1, read as caspase activation | caspase activation, % (no concentration beside the values) | AID 2462 | 330,000 tested, 0.066% active | MEF A1-2A-BIM cells, Caspase-Glo 3/7 luminescence, 3 h; percent of clofoctol response, vehicle zero;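 active means over half of replicate activation scores above 10%, or exactly half above 10 with the replicate mean above 10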
MC4R antag cAMP: blocks human MC4R cAMP signaling; P32245; MC4R-expressing cells, MTII-stimulated cAMP, LANCE TR-FRET; inhibition, % at 6.5 µM; 360,000 tested, 0.48% active;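 active means inhibition above its plate's cutoff, the mean of tested wells on that plate plus 3 SD, cut at about 29% in these data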;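 further: 0% = Melanotan II alone and 100% = Melanotan II plus saturating MCL0020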
Target sequence (P32245 whole entry, looked up): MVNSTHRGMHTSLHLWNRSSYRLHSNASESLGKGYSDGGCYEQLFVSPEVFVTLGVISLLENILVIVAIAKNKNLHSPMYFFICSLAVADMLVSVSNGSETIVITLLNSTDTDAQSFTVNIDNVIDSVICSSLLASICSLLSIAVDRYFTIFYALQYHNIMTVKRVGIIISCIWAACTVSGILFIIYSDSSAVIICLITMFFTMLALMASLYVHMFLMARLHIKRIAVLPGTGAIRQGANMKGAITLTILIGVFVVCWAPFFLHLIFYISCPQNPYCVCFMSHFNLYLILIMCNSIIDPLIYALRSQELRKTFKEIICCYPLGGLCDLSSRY
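system = U2OS cells with stable human MC4R expression | also added = Melanotan II challenge after compound preincubation | dosing = one concentration, 6.5 µM nominal | incubation = compound 30 min, challenge 1 h, detection 1 h | measured by = TR-FRET with Eu-cAMP and labeled anti-cAMP, 671 nm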
MC4R barr agon: activates human MC4R beta-arrestin recruitment | U2OS MC4R beta-arrestin complementation, luminescence; percent of melanotan II response, DMSO zero | activation, % at 8.9 µM | 360,000 tested, 0.98% active;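 active means activation above a per-plate cutoff, the mean activation of sample wells on that plate plus 3 SD, cut at about 8% in these data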
UPR XBP1 act: adaptive UPR (XBP1) activation. CHO-XBP1 luciferase reporter, IRE1-XBP1 UPR activation, luminescence; percent of tunicamycin response, DMSO as zero. activation, % at 20 µM. 330,000 tested, 0.33% active;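 active means versus positive control, 20 µM dose yields 30% or more activation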;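 further: 100% = tunicamycin at 10 µg/mL and 0% = DMSO only wells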
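assay system = CHO-XBP1 luciferase reporter cells | amount = 1000 cells/well | buffer or medium = F12 plus 10% FBS | compound dosing = single point, 20 µM final compound, 1% DMSO | incubation = 16-18 h cell attachment at 37 °C, then 6 h compound exposure | detection = Steady-Glo luminescence read | controls = tunicamycin 10 µg/mL and vehicle-only wells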
XBP1 UPR conf: adaptive UPR (XBP1) activation, confirmed; 1,000 tested, 63% active; CHO-XBP1 IRE1-XBP1 luciferase reporter, luminescence; activation, % at 20 µM; AID 485299; shares compounds with UPR XBP1 act;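 active means reporter signal at least 30% of the positive control's activation in two or more of four replicate wells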;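 further: plate controls were DMSO negative control for no effect and tunicamycin 10 µg/mL positive control for full effect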
The depositor's hits bear a star; . = no result shown.

SMILES	CHOP UPR activ	A1 inh	MC4R antag cAMP	MC4R barr agon	UPR XBP1 act	XBP1 UPR conf
CC(=O)Nc1ccc(-c2cc(-c3ccc(NC(C)=O)cc3)nc(-c3ccccc3)n2)cc1	3	0	12	1	46*	3
COc1ccc(-c2csc(NC(=S)NC(=O)/C=C/c3ccco3)n2)cc1Br	18	2	-18	-1	202*	201*
COCOc1cc(O)c(C(=O)/C=C/c2ccccc2)c(OCOC)c1	22	1	5	0	40*	28
CC1(C(=O)Nc2ccc3[nH]ncc3c2)CCN1C(=O)Cc1ccc(-c2ccccc2)cc1 (centres undefined)	.	.	4	1	.	.
O=C(Nc1cccc(S(=O)(=O)N2CCCC2)c1)[C@H]1C[C@H](O)[C@@H](CO)O1	.	.	5	-2	.	.
O=[N+]([O-])c1cccc(/C=C/c2nc(C=Nc3ccccc3)c(O)o2)c1	2	0	-7	1	36*	24
Cc1ccc2nsnc2c1NC(=O)c1ccc(-c2cc(Cl)ccc2Cl)o1	34	0	-4	3	96*	104*
COc1ccc(CNC(=S)Nc2cc(OC)ccc2OC)cc1	-1	0	-4	1	-4	.
CCOC(=O)c1ccc(NC(=O)CCc2nc(-c3ccc(Cl)cc3)no2)cc1	-3	-1	5	2	1	.
COc1ccc(-c2cc(NC=O)c3ncc(-c4cccc(OC)c4)n3c2)cc1	.	.	-6	3	.	.
CN(C(=O)c1ccc2c(c1)SC1=NS(=O)(=O)CCN12)C(c1ccccc1)c1ccccc1	-1	0	7	-2	-2	.
COc1cccc(C(NC(C)=O)c2nc(-c3ccccc3)cs2)c1 (centres undefined)	.	.	1	0	.	.
CCc1nc2ccc(C(=O)N3CCN(c4ccccc4)CC3)cn2c1N(CCC(C)C)CCN(C)C	.	.	3	2	.	.
O=C1OC(Cc2ccccc2)(c2ccccc2)c2ccccc21 (centres undefined)	.	.	3	0	.	.
O=C(NCC1OCCc2ccccc21)c1ccc(NC(=O)c2ccc(Cl)cc2)cc1 (centres undefined)	2	1	16	4	38*	25
Cc1ccc(C)c(NS(=O)(=O)c2ccc3oc(=O)ccc3c2)c1	1	0	7	-1	-3	.
COc1cccc(OCC(O)CN2CCC(CN3C(=O)c4cccc5cccc(c45)C3=O)CC2)c1 (centres undefined)	-1	-1	14	2	-3	.
Brc1ccc2c(c1)C(c1ccc(N3CCOCC3)cc1)=NNC(c1cccs1)=N2	3	-1	4	-3	88*	81*
O=C(Nc1ccc([N+](=O)[O-])cc1)C(Cc1ccccc1)N1C(=O)c2cccc3cccc(c23)C1=O (centres undefined)	24	5.5*	4	2	42*	46*
O=S(=O)(c1ccc(N2CCC(c3ccc(Cl)cc3)=N2)cc1)N(CCO)CCO	1	0	8	-2	4	.
CC(C)(C)c1ccc(S(=O)(=O)NC(=O)C2(C)CCN2C(=O)c2cccc3ccccc23)cc1 (centres undefined)	.	.	11	-1	.	.
O=C(N=Nc1c(O)n(C2OC(=O)c3ccccc32)c2ccccc12)c1ccc(O)cc1 (centres undefined)	2	-1	7	0	105*	11
NS(=O)(=O)c1ccc(NC(=S)NC(=O)c2ccc(-c3ccccc3)cc2)cc1	15	0	-19	1	50*	25
O=C(COc1ccc(Cl)cc1Cl)NN=C1c2ccccc2-c2ccccc21	7	0	-1	0	89*	96*
CCN(CC)c1ccc2cc(-c3nc4ccccc4[nH]3)c(=O)oc2c1	22	-8	2	5	45*	21
SMILES	CHOP UPR activ	A1 inh	MC4R antag cAMP	MC4R barr agon	UPR XBP1 act	XBP1 UPR conf
C[C@H](CO)N1C[C@H](C)[C@@H](CN(C)C(=O)c2cc(-c3ccccc3)on2)OCc2cn(nn2)CCCC1=O	.	.	7	0	.	.
Cc1ccc(S(=O)(=O)Cc2cc(F)c([N+](=O)[O-])cc2[N+](=O)[O-])cc1	10	-1	31*	2	33*	41*
CCc1ccc2c(c1)C(c1ccc(N3CCOCC3)cc1)=NNC(c1ccncc1)=N2	-1	0	-3	-2	0	.
C[C@@H](NC(=O)/C(C#N)=C/c1ccc(O)c(O)c1)c1ccccc1	10	0	-7	-2	3	.
Cc1cccc2sc(NC(=O)C3CSC4(C)CCC(=O)N34)nc12 (centres undefined)	0	0	-3	-4	31*	-2
COc1ccc(OC)c(Nc2nc(NCc3ccco3)nc(N)c2[N+](=O)[O-])c1	1	-1	-3	5	55*	62*
CCOC(=O)/C=c1\s/c(=C\c2ccc(C)cc2)c(=O)n1CC(=O)NCc1ccco1	0	1	10	3	55*	1
O=C(Nc1ccc(-n2nncc2-c2ccco2)cc1)c1cc2ccccc2oc1=O	6	1	4	0	67*	1
CCC(=O)N1CCc2cc(S(=O)(=O)NCCC(=O)N3CCN(c4cccc(C)c4)C(C)C3)ccc21 (centres undefined)	4	-1	1	-2	-11	.
COc1cc(/C=N/NC(=O)NC23CC4CC(CC(C4)C2)C3)ccc1OCC(N)=O	2	0	13	0	38*	11
COc1cc(/C=C(\CC(=O)O)c2nc3ccccc3s2)ccc1OCC(=O)Nc1ccccc1F	.	.	-3	-1	.	.
COc1cc(/C=C/C(=O)c2ccccc2O)cc(OC)c1OC	36	0	9	0	31*	26
COc1ccc(-c2ccc(NC(=O)c3ccc(Br)o3)cc2)nn1	4	-9	5	2	0	.
NC(Cc1ccccc1)c1csc(Nc2nccc(C(F)(F)F)n2)n1 (centres undefined)	.	.	-1	2	.	.
CN(C)CCNC(=O)c1ccc2nc([C@@H]3O[C@H](CO)[C@H](O)[C@H](O)[C@H]3O)[nH]c2c1	.	.	7	0	.	.
Cc1ccc(Nc2nc(-c3c(C)nc4ccccn34)cs2)cc1	11	.	-19	-2	41*	35*
Nc1nc(Nc2ccccc2)nc(NC2CCCCC2)c1[N+](=O)[O-]	3	-1	12	2	43*	35*
